An excerpt weighted towards active compounds, which were near 2.9% of everything screened.
ABHD4 inh = ABHD4 (mouse) inhibition, primary FP screen | purified mABHD4, FP-Rh probe fluorescence polarization | inhibition, % at 8.92 µM | 0.54% of 370,000 active | AID 720543;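 active = inhibition exceeding the mean over every tested compound plus 3 SD, cut at about 30% in these data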;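 note: 0% = plate median of compound wells and 100% = S159A mutant with DMSO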
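Assay system: mABHD4 protein; medium: HEPES pH 7.0, NaCl, Pluronic buffer; dosing: 8.92 µM, single dose; schedule: 45 min + 60 min at 25 °C; signal: FP readout, ex 525 nm / em 598 nm; read-out: normalized percent inhibition of probe labeling; repeats: single replicate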
TCR-CD3 inh = blocks the human TCR-CD3 interaction; 0.37% of 360,000 active; TAMRA-labeled TCR probe fluorescence, biochemical; inhibition, % at 9.4 µM; AID 651800; in the data active = inhibition above about 19%;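 note: recombinant mutant TCR 2C K166C tagged with TAMRA read by polarization; 0% = receptor in buffer alone and 100% = receptor with positive control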
HTRA1 inh = HTRA1 (human) protease inhibition | recombinant HTRA1, FP-rhodamine activity-based probe, fluorescence polarization | 0.5% of 340,000 active | Q92743 | inhibition, % at 5.96 µM; in the data active = inhibition above about 36%;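 note: 0% = enzyme with DMSO and 100% = wells lacking enzyme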
Target sequence (Q92743 whole entry, looked up): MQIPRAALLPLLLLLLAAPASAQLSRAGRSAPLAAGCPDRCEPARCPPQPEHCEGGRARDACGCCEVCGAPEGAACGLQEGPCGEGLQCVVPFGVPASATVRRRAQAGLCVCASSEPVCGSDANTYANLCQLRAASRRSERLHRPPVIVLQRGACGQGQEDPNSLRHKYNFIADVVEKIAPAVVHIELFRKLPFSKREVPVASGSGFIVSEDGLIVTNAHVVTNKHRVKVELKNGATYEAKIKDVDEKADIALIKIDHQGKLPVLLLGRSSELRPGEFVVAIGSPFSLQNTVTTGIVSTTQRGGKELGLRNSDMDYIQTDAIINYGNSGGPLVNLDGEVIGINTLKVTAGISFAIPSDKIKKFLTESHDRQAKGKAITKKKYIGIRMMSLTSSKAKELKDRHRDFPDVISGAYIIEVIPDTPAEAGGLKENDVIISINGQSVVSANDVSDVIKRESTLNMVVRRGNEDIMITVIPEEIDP
PAD4 FP inh = PAD4 (human) enzyme inhibition; 0.41% of 330,000 active; AID 485272; inhibition, % at 6.36 µM; Q9UM07; recombinant PAD4, RCA probe fluorescence polarization;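 active = percent inhibition above a cutoff equal to the mean of all tested compounds plus 3 SD, cut at about 15% in these data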;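 note: 0% = PAD4 with RCA probe and DMSO and 100% = probe without PAD4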
SIAE inh = human SIAE inhibition, primary screen. SIAE FP-Rh probe binding, fluorescence polarization. inhibition, % at 9.66 µM. 0.69% of 370,000 active. AID 1053197. Q9HAT2;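 active = inhibition above a cutoff: mean of compounds within the control limits plus 3 SD of those, cut at about 17% in these data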;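 note: 0% = plate median of compound wells and 100% = probe without SIAE protein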
PRMT1 FP inh = PRMT1 (human) inhibition, primary screen; Q99873; recombinant PRMT1, activity-based probe fluorescence polarization; inhibition, % at 2.79 µM; 1.3% of 370,000 active; AID 652257;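 active = inhibition above about 21% made by adding two undisclosed values, limit read from the data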
HTRA1 inh conf = confirmation of human HTRA1 inhibitors. shares compounds with HTRA1 inh. recombinant HTRA1, FP-rhodamine activity-based probe, fluorescence polarization. inhibition, % at 5.96 µM. 66% of 1,600 active;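 active = mean inhibition over three repeats above a set limit taken from the earlier primary screen, cut at about 37% in these data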;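 note: 0% = HTRA1 with DMSO and 100% = wells lacking HTRA1; inhibitors block probe binding so polarization drops and inhibition rises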
The depositor's hits bear a star; x = no result shown.

SMILES	ABHD4 inh	TCR-CD3 inh	HTRA1 inh	PAD4 FP inh	SIAE inh	PRMT1 FP inh	HTRA1 inh conf
O=C(Oc1c(CN2CCOCC2)cc(Cl)c2cccnc12)c1ccc(F)cc1	5.9	6.6	30.1	-5.4	3.7	-0.3	x
O=C1CC(Nc2ccc(N3CCOCC3)cc2)C(=O)N1c1cccc(C(F)(F)F)c1 (stereo not given)	x	x	60.8*	9.8	x	x	13.6
COc1ccc(C(NC(C)=O)c2cc(Cl)c3cccnc3c2O)cc1OC (stereo not given)	5.6	-2.4	42.1*	-0.7	15.2	0.4	56.0*
CCCCOCCCNC(=O)C[C@@H]1C(=O)N(CCc2ccc(Cl)cc2)C2=CCCC[C@]21C(=O)OCC	-2.1	x	x	x	1.4	-8.0	x
COc1ccc(CCN2C(=O)CC(NCc3ccc4c(c3)OCO4)C2=O)cc1OC (stereo not given)	x	x	8.9	-8.2	x	x	x
O=C(Oc1c(CN2CCOCC2)cc(Cl)c2cccnc12)c1cccs1	6.9	-7.8	44.4*	-5.0	8.7	-4.3	10.9
C[C@H]1[C@@H](OC(=O)NCc2ccc(Cl)c(Cl)c2)CC[C@@]23CCCN2C(=O)CCC[C@@H]13	2.4	x	x	x	-2.8	-0.8	x
O=C(Oc1ccc(Cl)c2cccnc12)c1cccnc1	1.8	-0.4	70.8*	3.0	7.5	-3.1	81.5*
CCOC(=O)C1CCCN(C2=C(NS(=O)(=O)c3ccc(Br)cc3)C(=O)c3ccccc3C2=O)C1 (stereo not given)	25.2	3.1	45.7*	-9.8	13.3	13.7	62.5*
O=C(Nc1nc2ncccn2c1-c1ccc(F)cc1)c1ccccc1	5.3	x	x	x	6.4	2.0	x
CCOc1ccc(C(Nc2cccnc2)c2cc(Cl)c3cccnc3c2O)cc1 (stereo not given)	-0.2	0.4	43.2*	3.1	-0.1	11.9	41.9*
Oc1ccc(N=Nc2ccccc2C(F)(F)F)c2cccnc12	7.3	-3.5	53.5*	-1.1	1.7	1.9	74.7*
Cc1cc(C)c2nc(NNC(=O)c3ccc(S(=O)(=O)N4CCc5ccccc5C4)cc3)sc2c1	6.0	3.2	51.8*	-0.3	5.5	-7.1	47.9*
O=S1(=O)Nc2c(ccc3cccnc23)-c2ccccc21	x	x	36.5*	-1.5	x	x	31.4
C=CCn1c(SCC(=O)NCC2CCCO2)nc2scc(-c3ccc(OC)cc3)c2c1=O (stereo not given)	-1.8	-3.1	-9.4	-4.6	-0.9	3.7	x
Clc1ccc(-n2c(SCc3cccc4ccccc34)nnc2-c2ccccc2)cc1	-2.8	x	x	x	-11.8	5.8	x
Cc1n[nH]c(=O)c2c(NC(=O)CSc3nc4ccccc4c(=O)n3CCCO)oc(C)c12	-6.1	-6.0	37.9*	-4.7	3.5	12.0	-1.6
CC(CCN1CCC(C(O)(c2ccccc2)c2ccccc2)CC1)Oc1ccc(C#N)c(F)c1 (stereo not given)	9.2	x	x	x	-1.0	0.4	x
Brc1csc(/C=N/Nc2nc3ccccc3s2)c1	28.2	-7.7	40.0*	-2.8	15.4	2.8	35.7
Cc1ccc(/C=N/Nc2cccc3cccnc23)c(O)c1	21.0	-0.2	28.9	-7.1	13.9	10.3	x
CCCC(=O)OC12CCCN(C1)/C(=C/c1ccc(C#N)cc1)C2 (stereo not given)	6.3	x	x	x	-1.2	-1.5	x
COCc1[nH]nc2c1C(c1ccc3c(c1)OCO3)N(Cc1ccccc1)C2=O (stereo not given)	-3.4	0.1	x	x	1.3	16.6	x
COc1ccccc1Cc1c(-c2ccc(F)cc2)nc2ccc(Br)cn12	-8.7	-0.3	x	x	5.3	6.7	x
CC(=O)NS(=O)(=O)c1ccc(NC(=O)c2ccc(Cl)cc2[N+](=O)[O-])cc1	-5.1	-8.9	-2.7	2.1	-9.8	-1.4	x
Cc1cc(-c2ccccc2)nc(N/N=C/c2ccc(O)cc2O)n1	24.3	-1.8	41.2*	1.1	13.8	5.2	74.7*
C#CCN1CC(N(C)CCOC(=O)c2cc(C)cc(C)c2)CS1(=O)=O (stereo not given)	-0.8	x	x	x	1.5	-1.6	x
COC(=O)c1cc2c(c3c4cc(C)ccc4n(S(=O)(=O)c4ccc(C)cc4)c13)C(=O)N(Cc1ccccc1OC)C2	9.5	-1.1	x	x	-5.7	1.3	x
Cc1cc(C)c2sc(NNC(=O)c3ccc(S(=O)(=O)N4CCc5ccccc5C4)cc3)nc2c1	1.5	-10.6	44.5*	-2.7	-0.5	1.5	41.7*
